HTRA1 inh – blocks human HTRA1 serine peptidase | recombinant HTRA1, FP-rhodamine activity-based probe, fluorescence polarization | 0.5% of 340,000 active | AID 504803 | inhibition, % at 5.96 µM; in the data active = inhibition above about 36%
PRMT1 FP inh – blocks human protein arginine methyltransferase 1 | recombinant PRMT1, activity-based probe fluorescence polarization | AID 652257 | 1.3% of 370,000 active | inhibition, % at 2.79 µM | Q99873;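 active = inhibition above about 21% made by adding two undisclosed values, limit read from the data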
SIAE primary – inhibitors of human sialic acid acetylesterase SIAE | Q9HAT2 | SIAE FP-Rh probe binding, fluorescence polarization | inhibition, % at 9.66 µM | 0.69% of 370,000 active;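 active = inhibition above a cutoff: mean of compounds within the control limits plus 3 SD of those, cut at about 17% in these data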
GASC-1 inh – human JMJD2C demethylase inhibition; GST-JMJD2C(1-420) H3K9me3 demethylation, DELFIA europium; inhibition, % at 2.35 µM; 0.069% of 330,000 active; AID 2099;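 active = more than half of a compound's replicate wells show inhibition beyond 50%, single wells judged on their own value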;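 note: signal counts dimethyl H3K9 product captured on neutravidin plate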
ABHD4 inh – ABHD4 (mouse) inhibition, primary FP screen; Q8VD66; purified mABHD4, FP-Rh probe fluorescence polarization; inhibition, % at 8.92 µM; 0.54% of 370,000 active; AID 720543;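 active = inhibition exceeding the mean over every tested compound plus 3 SD, cut at about 30% in these data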
Target sequence (Q8VD66 whole entry, looked up): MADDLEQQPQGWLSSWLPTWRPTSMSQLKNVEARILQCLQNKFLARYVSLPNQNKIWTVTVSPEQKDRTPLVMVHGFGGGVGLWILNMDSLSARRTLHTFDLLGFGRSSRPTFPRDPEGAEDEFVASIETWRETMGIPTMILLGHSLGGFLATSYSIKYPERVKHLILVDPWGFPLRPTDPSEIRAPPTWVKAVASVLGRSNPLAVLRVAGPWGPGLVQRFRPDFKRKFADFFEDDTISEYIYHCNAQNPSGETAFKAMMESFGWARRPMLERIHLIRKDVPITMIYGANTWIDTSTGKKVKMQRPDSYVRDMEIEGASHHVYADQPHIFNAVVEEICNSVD
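assay system = mABHD4 protein | compound dosing = single nominal dose of 8.92 µM, 0.89% DMSO final | read-out basis = percent inhibition of probe binding, normalized to plate controls | schedule = Enzyme–compound pre-incubation 45 min, then probe 60 min, both 25 °C | detection = fluorescence polarization, excitation 525 nm, emission 598 nm, BODIPY TMR filters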
PRMT1 confirm – confirmation of human PRMT1 inhibitors | shares compounds with PRMT1 FP inh | recombinant His-PRMT1, activity-based probe fluorescence polarization | inhibition, % at 2.79 µM | 42% of 3,300 active | AID 687036;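 active = mean inhibition across replicates above the hit cutoff derived for the earlier primary screen, cut at about 22% in these data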
A number is an active result. The list is not random: actives were taken first. Their share in the collection is about 2.4%.

Results for CCC(C)CNC(=O)c1[nH]c(C(F)(F)F)nc1-c1ccccc1 (stereo not drawn) ?
PRMT1 FP inh: inactive; SIAE primary: inactive; ABHD4 inh: inactive

How did CCC(C(=O)NC1C(=O)N2C(C(=O)O)=C(CSc3nnc(C)s3)CSC12)c1ccccc1 (stereo not drawn) do in these assays?
HTRA1 inh: inactive; PRMT1 FP inh: 28; SIAE primary: inactive; GASC-1 inh: inactive; ABHD4 inh: inactive; PRMT1 confirm: inactive

What do the screens show for `O=C(/C=C/c1ccco1)NC(=S)Nc1cccc(C(=O)O)c1`?
HTRA1 inh: inactive; PRMT1 FP inh: 34; SIAE primary: inactive; GASC-1 inh: inactive; ABHD4 inh: inactive; PRMT1 confirm: 30

Results for O=C(OCC(=O)c1ccco1)c1ccc2ncsc2c1 ?
HTRA1 inh: inactive; PRMT1 FP inh: 46; SIAE primary: inactive; GASC-1 inh: inactive; ABHD4 inh: inactive; PRMT1 confirm: inactive

Results for CN(C)c1ccc(N2C(=O)CC(Sc3ccccc3C(=O)O)C2=O)cc1 (stereo not drawn) ?
HTRA1 inh: inactive; PRMT1 FP inh: 82.2; SIAE primary: inactive; GASC-1 inh: inactive; ABHD4 inh: inactive; PRMT1 confirm: 42.7

How did CC1C(=O)N(Cc2cn(CCC3OCCCO3)nn2)CCS(=O)(=O)N1Cc1ccc(-c2ccc(F)nc2)cc1 (stereo not drawn) do in these assays?
HTRA1 inh: inactive; PRMT1 FP inh: 54.7; SIAE primary: inactive; ABHD4 inh: inactive; PRMT1 confirm: inactive

What do the screens show for `NC(=O)COC(=O)C12CC3CC(CC(O)(C3)C1)C2`?
HTRA1 inh: inactive; PRMT1 FP inh: inactive; SIAE primary: inactive; GASC-1 inh: inactive; ABHD4 inh: inactive

Results for COc1ccc(CNC(=O)Nc2cccc(Cl)c2)cc1 ?
HTRA1 inh: inactive; GASC-1 inh: inactive

How did CC(C)(C)OC(=O)NCCc1nnc(SCC(=O)Nc2cccc(Cl)c2)o1 do in these assays?
HTRA1 inh: inactive; PRMT1 FP inh: inactive; SIAE primary: inactive; GASC-1 inh: inactive; ABHD4 inh: inactive

Results for COc1ccc(NC(=S)N(CCC(C)C)C2CCN(C(C)C)CC2)cc1Cl ?
HTRA1 inh: inactive; PRMT1 FP inh: 54.0; SIAE primary: inactive; GASC-1 inh: inactive; ABHD4 inh: inactive; PRMT1 confirm: 54.5

What do the screens show for `O=C(N/N=C/c1sc(=O)[nH]c1-[n+]1ccc2ccccc2c1)c1ccccc1[O-]`?
HTRA1 inh: inactive; PRMT1 FP inh: 95.4; SIAE primary: inactive; GASC-1 inh: inactive; ABHD4 inh: inactive; PRMT1 confirm: inactive

How did CCN1C(=O)/C(=C\c2ccco2)C(C(=O)OC)=C1C do in these assays?
HTRA1 inh: inactive; PRMT1 FP inh: inactive; SIAE primary: inactive; GASC-1 inh: inactive; ABHD4 inh: inactive

What do the screens show for `Cc1nn(-c2ccccc2)c2sc(C(=O)NCc3ccc(F)cc3)cc12`?
PRMT1 FP inh: inactive; SIAE primary: inactive; ABHD4 inh: inactive

What do the screens show for `O=C(CSC1CC(=O)N(c2ccc(C(=O)O)cc2)C1=O)Nc1ccc(Cl)cc1` (stereo not drawn)?
HTRA1 inh: inactive; PRMT1 FP inh: 39; SIAE primary: inactive; GASC-1 inh: inactive; ABHD4 inh: inactive; PRMT1 confirm: 34

Results for Cc1ccc(NN2C(=O)C=C(c3ccccc3)C2=O)cc1 ?
PRMT1 FP inh: 35.3; SIAE primary: inactive; GASC-1 inh: inactive; ABHD4 inh: inactive; PRMT1 confirm: inactive

How did Cc1ccc(S(=O)(=O)/N=C2/NC(=O)/C(=C/c3cc([N+](=O)[O-])ccc3O)S2)cc1 do in these assays?
HTRA1 inh: inactive; PRMT1 FP inh: inactive; SIAE primary: inactive; GASC-1 inh: inactive; ABHD4 inh: inactive

Results for CCOc1ccc(N2C(=O)CC(NCCc3ccncc3)C2=O)cc1 (stereo not drawn) ?
HTRA1 inh: inactive; PRMT1 FP inh: 58.4; SIAE primary: inactive; GASC-1 inh: inconclusive; ABHD4 inh: inactive; PRMT1 confirm: inactive

What do the screens show for `Cc1ccc(-c2nn(Cc3ccccc3)cc2/C=C/C(=O)O)cc1C`?
HTRA1 inh: inactive; PRMT1 FP inh: inactive; SIAE primary: inactive; GASC-1 inh: inactive; ABHD4 inh: inactive

How did N#CC1=C2SCN(Cc3ccco3)CN2C(=O)CC1c1ccccc1F (stereo not drawn) do in these assays?
HTRA1 inh: inactive; GASC-1 inh: inactive

How did O=C(NC1CCCC1)c1ccc2nc[nH]c2c1 do in these assays?
HTRA1 inh: inactive; PRMT1 FP inh: inactive; SIAE primary: inactive; GASC-1 inh: inactive; ABHD4 inh: inactive

Results for CN(C)c1ccccc1-c1cc(NC=O)c2ncc(-c3cccc(C(F)(F)F)c3)n2c1 ?
PRMT1 FP inh: 135; SIAE primary: 31; ABHD4 inh: 73; PRMT1 confirm: 25

What do the screens show for `C/C(=N\NC(=O)c1ccncc1)c1ccc(N2CCOCC2)cc1`?
HTRA1 inh: inactive; PRMT1 FP inh: inactive; SIAE primary: inactive; GASC-1 inh: inactive; ABHD4 inh: inactive

How did O=C(CSc1nnc(-c2ccncc2)n1Cc1ccco1)Nc1cccc(O)c1 do in these assays?
HTRA1 inh: inactive; PRMT1 FP inh: inactive; SIAE primary: inactive; GASC-1 inh: inactive; ABHD4 inh: inactive

How did Cc1cc(C)c(N2C(=O)CC(Sc3ccccc3N)C2=O)c(C)c1 (stereo not drawn) do in these assays?
HTRA1 inh: inactive; PRMT1 FP inh: 33.9; SIAE primary: inactive; ABHD4 inh: inactive; PRMT1 confirm: inactive

How did O=C1NC(=O)/C(=C\c2ccc(N3CCOCC3)o2)N1 do in these assays?
HTRA1 inh: inactive; PRMT1 FP inh: 30; SIAE primary: inactive; GASC-1 inh: inactive; ABHD4 inh: inactive; PRMT1 confirm: inactive

What do the screens show for `C#CCN1c2ccccc2Sc2cccnc21`?
HTRA1 inh: inactive; PRMT1 FP inh: 63; SIAE primary: inactive; GASC-1 inh: inactive; ABHD4 inh: inactive; PRMT1 confirm: inactive

Results for Cc1nc(N2CCN(c3ccccn3)CC2)c2c(C)c(C(=O)Nc3c(F)cc(F)cc3Br)sc2n1 ?
HTRA1 inh: inactive; PRMT1 FP inh: inactive; SIAE primary: inactive; GASC-1 inh: inactive; ABHD4 inh: inactive

How did O=C(CSC1CC(=O)N(CCc2ccccc2)C1=O)Nc1cccc(Cl)c1 (stereo not drawn) do in these assays?
HTRA1 inh: inactive; PRMT1 FP inh: 54; SIAE primary: inactive; GASC-1 inh: inactive; ABHD4 inh: inactive; PRMT1 confirm: 54

Results for CC(=O)Nc1ccc2cc3ccc(NC(C)=O)cc3nc2c1 ?
HTRA1 inh: inactive; PRMT1 FP inh: 37; SIAE primary: inactive; GASC-1 inh: inactive; ABHD4 inh: inactive; PRMT1 confirm: 22

Results for CC1(C)CC(=O)C2=C(C1)Nc1ccccc1NC2 ?
HTRA1 inh: inactive; PRMT1 FP inh: 25; SIAE primary: inactive; GASC-1 inh: inactive; ABHD4 inh: inactive; PRMT1 confirm: inactive

How did C=CCNCc1ccc(OC)cc1OC do in these assays?
PRMT1 FP inh: inactive; SIAE primary: inactive; ABHD4 inh: inactive
